In data set [1] the test system is Rattus norvegicus. Kind of data set: Toxicity in Sprague-Dawley rat assessed as exploratory behavior at 10 to 2000 ug/kg, ip measured after 30 mins. In kind it is organism-based. Particulars: in vivo, 0.5 h.
The subject of data set [2] is Rattus norvegicus. Description: Antihypertensive activity in Wistar rat assessed as inhibition of methoxamine-induced change in blood pressure at 0.1 mg/kg, iv administered 10 mins after 20 ug/kg/min methoxamine challenge. In kind it is functional, organism-based. Details: dose 0.1 mg/kg. The gist of the method:
(§1)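 Male Wistar rats (200–290 g) anaesthetized with i.p. thiopental 70 mg/kg, maintained by thiopental infusion, 36–37 °C. Carotid catheter for BP/HR, jugular line for infusion. Methoxamine i.v. infusion 10 or 20 µg/kg/min began 10 min before 0.1 mg/kg i.v. bolus. Readout is ΔMAP or ΔHR from time 0. Five to seven rats per group; repeated-measures ANOVA.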

Data set [3] has as its system Rattus norvegicus. Description: Toxicity in Sprague-Dawley rat assessed as still state at 10 to 2000 ug/kg, ip measured after 30 mins. In kind it is organism-based. Particulars: in vivo, 0.5 h. Put shortly: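 Male Sprague–Dawley rats (250–270 g) were handled by the experimenter one day before testing. Compound was dissolved in sterile saline and given i.p. If no loss of righting reflex occurred after 5 min, the dose was repeated, up to 2000 µg/kg cumulative. Animals were watched for righting reflex, locomotion, motor coordination and behaviour. Righting reflex was scored at 30 min.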

For data set [4], the system named is Rattus norvegicus. Description: Antihypertensive activity in Wistar rat assessed as inhibition of methoxamine-induced change in heart rate at 0.1 mg/kg, iv administered 10 mins after 10 ug/kg/min methoxamine challenge. In kind it is functional, organism-based. Details: dose 0.1 mg/kg. Put shortly:
as §1

The test system of data set [5] is Rattus norvegicus. Description: Toxicity in Sprague-Dawley rat assessed as increase in body temperature at 10 to 2000 ug/kg, ip measured after 30 mins. In kind it is organism-based. Particulars: in vivo, 0.5 h.
Data set [6] has as its system Rattus norvegicus. Kind of data set: Antihypertensive activity in Wistar rat assessed as inhibition of methoxamine-induced change in heart rate at 0.1 mg/kg, iv administered 10 mins after 20 ug/kg/min methoxamine challenge. In kind it is functional, organism-based. Details: dose 0.1 mg/kg. Put shortly:
as §1

In data set [7] the test system is Rattus norvegicus. Kind of data set: Antihypertensive activity in Wistar rat assessed as inhibition of methoxamine-induced change in heart rate at 0.1 mg/kg, iv co-administered with 10 ug/kg/min methoxamine challenge. In kind it is functional, organism-based. Set-up: dose 0.1 mg/kg. The gist of the method: as §1

Calls of active or inactive are those of the source. The calls are words filed in the database; no cut-off is given here.

`Cl.Clc1cccc2cnn(CC3=NCCN3)c12`: the Activity result is on record as “Non-toxic” in data set [1], “Non-toxic” in data set [3] and “Toxic” in data set [5]. In addition, the result in data set [2], in data set [4] and in data set [6] was inactive. For the same compound, the outcome in data set [7] was Active.

For the origin of these results see ChEMBL document CHEMBL1926556, “Synthesis and biological activities of 2-[(heteroaryl)methyl]imidazolines” (Bioorg Med Chem, 2012).
